Screens deposited in PubChem BioAssay by Broad Institute.
Shown are actives, neighbours in structure and some others; about 3.5% of the full set was active somewhere.
Env fusion inh = blocks HIV Env-driven cell-cell fusion. HeLa-JRFL Env/CEM21 cell fusion, luciferase. inhibition, % at 12.3 µM. hit rate 1.1% among 360,000;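 active means mean replicate inhibition score of at least 50 and every replicate individually at or above 50; inconclusive means only one of the two criteria met; inactive means mean below 50 and not all replicates reaching 50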;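 further: 0% = plate neutral controls and 100% = maraviroc near 300 nM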
PGC1a acetyl inh = lowers PGC1a acetylation signal in U2OS cells; AlphaScreen anti-acetyl-lysine; with virally co-expressed GCN5 acetyltransferase; inhibition, % at 15.6 µM; hit rate 0.17% among 350,000;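 active means every replicate shows inhibition of at least 40%; inconclusive means mean inhibition at least 40% but some replicate below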;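 further: 0% = neutral control wells and 100% = positive control wells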
Ecoli rRNA inh = inhibitors of bacterial rRNA selective over humanized ribosomes; E. coli WT GFP vs humanized-ribosome RFP mutants, fluorescence, 24 h; stronger effect = lower value; DMSO median 0, no signal -100; hit rate 1.6% among 350,000; AID 720706; GFP signal change (wild-type ribosome), % (no concentration beside the values);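 active means significant combined selectivity score with lowered wild-type GFP, culture density cut under 30%, mutant RFP and density less affected; inactive means any of these conditions unmet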
ERAP1 inh = inhibitors of human ERAP1 aminopeptidase. Q9NZ08. recombinant ERAP1, Leu-AMC fluorescence, 60 min. inhibition, % at 10.7 µM. hit rate 0.15% among 340,000;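 active means mean replicate inhibition of at least 30%, or all replicates individually reaching that 30% level; inactive means mean below 30% and not every replicate reaching it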;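 further: 0% = neutral control wells and 100% = L-leucinethiol positive control wells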
Target sequence (Q9NZ08 whole entry, looked up): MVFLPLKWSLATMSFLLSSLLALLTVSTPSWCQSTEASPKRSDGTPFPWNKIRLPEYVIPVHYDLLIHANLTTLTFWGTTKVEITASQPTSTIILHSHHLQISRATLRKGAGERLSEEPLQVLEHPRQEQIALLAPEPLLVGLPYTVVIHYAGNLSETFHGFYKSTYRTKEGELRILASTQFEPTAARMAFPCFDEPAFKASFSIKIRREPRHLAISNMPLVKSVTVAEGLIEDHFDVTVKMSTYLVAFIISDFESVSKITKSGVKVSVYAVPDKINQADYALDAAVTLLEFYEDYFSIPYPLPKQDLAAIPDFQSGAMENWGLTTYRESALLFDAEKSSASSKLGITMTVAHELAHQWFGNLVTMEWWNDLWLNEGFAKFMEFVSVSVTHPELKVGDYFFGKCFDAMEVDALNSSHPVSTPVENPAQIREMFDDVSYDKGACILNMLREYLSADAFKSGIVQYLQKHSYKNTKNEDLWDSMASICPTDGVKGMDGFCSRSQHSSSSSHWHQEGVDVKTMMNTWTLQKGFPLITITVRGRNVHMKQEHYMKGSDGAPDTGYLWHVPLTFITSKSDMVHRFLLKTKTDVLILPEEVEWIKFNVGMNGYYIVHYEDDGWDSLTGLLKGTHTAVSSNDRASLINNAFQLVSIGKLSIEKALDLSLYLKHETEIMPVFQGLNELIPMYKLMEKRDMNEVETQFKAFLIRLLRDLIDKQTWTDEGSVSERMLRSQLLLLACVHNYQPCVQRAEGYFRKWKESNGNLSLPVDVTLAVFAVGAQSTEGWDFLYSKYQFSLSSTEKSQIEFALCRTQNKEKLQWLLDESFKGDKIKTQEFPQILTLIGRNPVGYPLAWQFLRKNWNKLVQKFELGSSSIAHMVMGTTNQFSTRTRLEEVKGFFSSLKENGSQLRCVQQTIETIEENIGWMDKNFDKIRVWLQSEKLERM
Cneo AK release = causes C. neoformans cell lysis; lysis activity, % at 15 µM; hit rate 0.2% among 360,000; adenylate kinase release luminescence, 4 h; normalised: neutral wells 0, clomiphene wells 100;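 active means mean lysis activity across replicates of at least 80%, whatever share of replicates individually reach that level; inactive means mean lysis activity below 80%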
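Material: C. neoformans cells | Amount: Yeast cell density of 5 × 10^6 cells/mL | Medium: Fresh YPD growth medium | Dosing: Single dose | Times: Static 4 h at 37 °C with compound, 1 h detection | Detection: AK luminescence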
FGF22 binding = shifts melting point of recombinant human FGF22. hit rate 1.5% among 340,000. activity (Tm shift, normalised), % at 9.99 µM. AID 651658. Q9HCT0. recombinant FGF22 thermal shift, SYPRO orange fluorescence; percent of sucrose octasulfate shift, DMSO zero;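 active means mean Tm shift, scaled 0 neutral to 100 positive control, at about 1.3% or above, every replicate too, limit read from the data; inconclusive means no clear call, values can overlap the other calls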
An asterisk follows results filed as active; [ ] = another dose, or the depositor's remark.

What do the screens show for `CC(=O)NC(=S)Nc1sc2c(c1C(N)=O)CCC(C)C2` (stereo unspecified)?
Env fusion inh: -24; Ecoli rRNA inh: -28*; ERAP1 inh: -3; FGF22 binding: 0

What do the screens show for `O=C(CN1CCCCCC1)N1c2ccccc2C=Cc2ccccc21`?
Env fusion inh: -10; PGC1a acetyl inh: -3; Ecoli rRNA inh: 16; ERAP1 inh: 1; Cneo AK release: 3

What do the screens show for `CNC(=S)NCCc1ccc(OC)cc1`?
Env fusion inh: -4; ERAP1 inh: -3; FGF22 binding: 43*

Results for O=C(C[n+]1cc(-c2ccc(Cl)cc2)n2c1CCC2)N1c2ccccc2Sc2ccccc21 ?
Env fusion inh: -2; Cneo AK release: 0

How did Cc1cccc(S(=O)(=O)NNC(=O)c2cc(-c3ccc(F)cc3)nc3ccccc23)c1 do in these assays?
Env fusion inh: 7; PGC1a acetyl inh: 2; Ecoli rRNA inh: 1; ERAP1 inh: 1; Cneo AK release: 1; FGF22 binding: 0

What do the screens show for `C[C@@H]1CN([C@H](C)CO)C(=O)c2ccccc2-c2ccccc2CO[C@H]1CN(C)S(=O)(=O)c1cccc(C#N)c1`?
Env fusion inh: 11[16.7 µM]; PGC1a acetyl inh: 0; Ecoli rRNA inh: 1; ERAP1 inh: 0; Cneo AK release: 95*; FGF22 binding: 0

What do the screens show for `Cc1cc(=O)[nH]c(CN2CCOCC2)n1`?
Env fusion inh: 9; PGC1a acetyl inh: -4; Ecoli rRNA inh: 8; ERAP1 inh: -3; Cneo AK release: 0; FGF22 binding: 43*

How did Cc1c(C(=O)N2CCN(c3ccccn3)CC2)oc2ccccc12 do in these assays?
Env fusion inh: -11; PGC1a acetyl inh: 1; Ecoli rRNA inh: -12; ERAP1 inh: 3; Cneo AK release: -1

How did CC(C)(C)c1cc(N2CCOCC2)n2ncc(-c3ccccc3)c2n1 do in these assays?
Env fusion inh: 10; PGC1a acetyl inh: -4; Ecoli rRNA inh: 12; ERAP1 inh: 32*; Cneo AK release: 0; FGF22 binding: 0

What do the screens show for `O=C1NC(=S)N/C1=C/c1cccc([N+](=O)[O-])c1O`?
Env fusion inh: -5; PGC1a acetyl inh: -11; Cneo AK release: 0

How did CN(C(=O)c1ccc(Oc2ccc([N+](=O)[O-])cc2)cc1)C1CCCCC1 do in these assays?
Env fusion inh: 59*; PGC1a acetyl inh: 6; Ecoli rRNA inh: -33; ERAP1 inh: 2; Cneo AK release: 2; FGF22 binding: 0

What do the screens show for `O=c1[nH]c2ccccc2nc1-c1c[nH]c2ccccc12`?
Env fusion inh: -24; PGC1a acetyl inh: -6; Ecoli rRNA inh: -26*; ERAP1 inh: 2; Cneo AK release: -5; FGF22 binding: 0

Results for CC12CCC(C(=O)NCc3ccccn3)(OC1=O)C2(C)C (stereo unspecified) ?
PGC1a acetyl inh: 3; Cneo AK release: -4

What do the screens show for `C[C@H](CO)N1C[C@H](C)[C@@H](CN(C)CC2CCCCC2)Oc2ccc(NC(=O)C3CC3)cc2C1=O`?
Env fusion inh: 0[16.7 µM]; PGC1a acetyl inh: 3; Ecoli rRNA inh: 2; ERAP1 inh: -1; Cneo AK release: -1; FGF22 binding: 0

How did Cc1nc(Oc2ccccc2)c2ccccc2n1 do in these assays?
Env fusion inh: 33

Results for Cc1ccc(NC(=O)N2CCC(NC(=O)c3cccc(C)c3)CC2)cc1 ?
Env fusion inh: 2; Ecoli rRNA inh: -2; ERAP1 inh: 3; Cneo AK release: 0; FGF22 binding: 0

Results for COc1ccccc1-c1nnc(C2CCN(S(=O)(=O)c3cccc([N+](=O)[O-])c3)CC2)o1 ?
Env fusion inh: 0; Ecoli rRNA inh: -22*; ERAP1 inh: 0; Cneo AK release: 1; FGF22 binding: 0

What do the screens show for `CO[C@@H](CN(C)Cc1cc(F)ccc1F)[C@H](C)CN([C@H](C)CO)S(=O)(=O)c1ccc(F)cc1`?
Env fusion inh: 13[16.7 µM]; PGC1a acetyl inh: -10; Ecoli rRNA inh: 3; ERAP1 inh: -4; Cneo AK release: 2; FGF22 binding: 0

What do the screens show for `O=C(CSc1nnc(CNc2ccc(F)cc2)o1)N1c2ccccc2Sc2ccccc21`?
Env fusion inh: 64*; PGC1a acetyl inh: 2; Cneo AK release: 33

How did CCC(CC)Nc1ccc(C(CC(N)=O)NC(=O)Cc2ccc(Br)cc2)cc1[N+](=O)[O-] (stereo unspecified) do in these assays?
Env fusion inh: 20; Ecoli rRNA inh: 8; ERAP1 inh: -3; Cneo AK release: -14; FGF22 binding: 0

Results for NC(=O)c1cc(C(N)=O)nc(Cl)n1 ?
Env fusion inh: 7; Ecoli rRNA inh: 12; ERAP1 inh: -3; FGF22 binding: 0

How did COc1ccc([C@H]2C[C@@H](O)[C@H](n3cc(COC(=O)c4ccccc4)nn3)CN2C(=O)c2cccs2)cc1 do in these assays?
Env fusion inh: -1; Ecoli rRNA inh: -9; ERAP1 inh: -2; Cneo AK release: -2; FGF22 binding: 43*

How did CC(C)(Sc1ccc(CCN(CCCCC2CCCCC2)C(=O)NC2CCCCC2)cc1)C(=O)O do in these assays?
Env fusion inh: 57*; PGC1a acetyl inh: 2; Ecoli rRNA inh: -5; ERAP1 inh: -1; Cneo AK release: -2; FGF22 binding: 0

Results for CCC(=O)Nc1cc(-c2nn(C)c(=O)c3ccccc23)ccc1OC ?
Env fusion inh: -8; Cneo AK release: -2

What do the screens show for `O=C(COc1ccc(Cl)cc1)NCCNc1ccc([N+](=O)[O-])cc1`?
Env fusion inh: 3; PGC1a acetyl inh: -1; Ecoli rRNA inh: -16; ERAP1 inh: -1; Cneo AK release: -3; FGF22 binding: 0

What do the screens show for `O=C(COC(=O)c1cccnc1Cl)c1ccc2c(c1)OCCO2`?
Env fusion inh: -12; PGC1a acetyl inh: -1; Ecoli rRNA inh: 5; ERAP1 inh: -2; Cneo AK release: -5; FGF22 binding: 0

Results for CCCNC(=O)/C=C/C(=O)O ?
Env fusion inh: 14; Ecoli rRNA inh: 5; ERAP1 inh: -1; FGF22 binding: 44*

How did O=C(C[n+]1cc(-c2ccccc2)n2c1CCCCC2)c1ccc(Br)cc1 do in these assays?
Env fusion inh: -6; PGC1a acetyl inh: 5; Ecoli rRNA inh: -55; ERAP1 inh: -2; FGF22 binding: 1

What do the screens show for `CN(C)S(=O)(=O)c1ccc(Cl)c(NC(=O)CSc2nnnn2-c2ccc(O)cc2)c1`?
Env fusion inh: 12; Ecoli rRNA inh: -29*; ERAP1 inh: 14; FGF22 binding: 0
